Rows were chosen to be rich in hits. Some 4.5% of all compounds tested hit in one or more screens of this group.
STAT1 act: increases IFN-gamma driven STAT1 reporter signal; NIH 3T3 STAT1-luciferase reporter, luminescence; 100% = IFN-gamma alone, no compound; activation (% of control), % at 5.5 µM; 200,000 compounds, 2.6% hits;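 active = activation above the screen-wide mean activation plus 3 SD, cut at about 130% in these data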
PERK inh: human PERK inhibition, primary cell-based screen; Q9NZJ5; CHO PERK-DD fusion, SEAP luminescence translation reporter; inhibition, % at 5.6 µM; 220,000 compounds, 0.17% hits; AID 1416;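 active = inhibition above the mean inhibition of all tested compounds plus 3 SD, set separately per screening campaign, cut at about 2.9% in these data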;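 also: PERK kinase domain activated by AP20187 dimerizer at 100 nM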
Target sequence (Q9NZJ5 whole entry, looked up, the tested form may be a part): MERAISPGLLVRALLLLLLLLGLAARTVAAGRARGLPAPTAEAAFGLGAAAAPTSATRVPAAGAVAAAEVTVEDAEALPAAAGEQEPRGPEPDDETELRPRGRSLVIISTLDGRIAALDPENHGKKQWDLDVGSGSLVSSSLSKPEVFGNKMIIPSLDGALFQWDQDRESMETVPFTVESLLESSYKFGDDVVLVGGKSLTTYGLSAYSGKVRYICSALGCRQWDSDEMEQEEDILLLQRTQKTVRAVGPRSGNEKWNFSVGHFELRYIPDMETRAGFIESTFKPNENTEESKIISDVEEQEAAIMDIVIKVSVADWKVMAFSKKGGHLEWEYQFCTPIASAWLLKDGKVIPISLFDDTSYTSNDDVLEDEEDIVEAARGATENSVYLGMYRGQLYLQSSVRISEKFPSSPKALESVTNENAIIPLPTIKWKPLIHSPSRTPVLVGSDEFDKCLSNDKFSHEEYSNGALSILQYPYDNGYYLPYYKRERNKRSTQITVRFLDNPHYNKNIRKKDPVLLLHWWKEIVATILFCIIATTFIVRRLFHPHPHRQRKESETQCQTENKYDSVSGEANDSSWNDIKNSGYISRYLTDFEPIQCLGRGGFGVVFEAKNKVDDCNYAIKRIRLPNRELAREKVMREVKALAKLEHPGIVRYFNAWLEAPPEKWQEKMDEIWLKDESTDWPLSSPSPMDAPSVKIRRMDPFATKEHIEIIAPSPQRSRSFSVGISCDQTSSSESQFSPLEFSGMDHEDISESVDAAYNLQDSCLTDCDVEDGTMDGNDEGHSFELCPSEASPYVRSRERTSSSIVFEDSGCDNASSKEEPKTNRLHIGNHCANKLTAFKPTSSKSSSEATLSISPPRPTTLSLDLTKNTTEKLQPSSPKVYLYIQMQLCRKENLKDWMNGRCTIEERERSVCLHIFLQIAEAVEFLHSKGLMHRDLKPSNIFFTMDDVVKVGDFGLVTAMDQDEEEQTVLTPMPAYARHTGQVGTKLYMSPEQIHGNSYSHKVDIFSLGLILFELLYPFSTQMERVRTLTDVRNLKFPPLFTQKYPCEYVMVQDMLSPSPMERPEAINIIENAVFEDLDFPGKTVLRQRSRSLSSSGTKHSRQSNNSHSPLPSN
AHR act: activators of human aryl hydrocarbon receptor | AHR-responsive luciferase reporter cells, luminescence | P35869 | AID 2796 | activation, % at 5 µM | 320,000 compounds, 2.5% hits; in the data active = activation above about 47%
MDM2 E3 inh: inhibitors of human Mdm2 E3 ubiquitin ligase; cell-based MDM2 ubiquitination luciferase reporter, 2 h; 0 = plate control, 100 = twice control, blank-subtracted; signal enhancement, % at 5 µM; 210,000 compounds, 0.11% hits;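 active = signal enhancement of 30% or more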;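 also: luminescence tracks abundance of the self-degrading MDM2-luciferase fusion protein; higher signal means inhibition of MDM2 E3 ligase activity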
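System: stable MDM2–luciferase fusion reporter cells / Input: 2000 cells seeded into each well / Schedule: 4 h settle plus 2 h compound, 37 °C / Compound: single-point 5 µM / Buffer or medium: cells held in DMEM / Benchmarks: control and blank well means / Evaluation: percent signal gain over controls, blank-subtracted / Measured by: luciferase luminescence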
APP 5'UTR act: APP 5'UTR luciferase reporter activation; 190,000 compounds, 1% hits; SH-SY5Y APP 5'UTR luciferase reporter, luminescence; zero percent = DMSO vehicle wells; activation, % at 2 µM;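 active = activation above a set limit, based on mean plus 3 SD of controls, cut at about 140% in these data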
NF-kB neuron act: NF-kB expression increase, human neuronal cells; 190,000 compounds, 1.6% hits; AID 1239; fold change at 12.5 µM; NF-kB reporter expression; stronger effect = higher value; in the data active = fold change above about 3.3
STAT1 activ conf: STAT1 activation, confirmation assay. NIH 3T3 STAT1-luciferase reporter, IFN-gamma potentiation, luminescence; 100% = IFN-gamma EC80 alone, no compound. 1,200 compounds, 97% hits. activation (% of control), % at 5.7 µM. shares compounds with STAT1 act;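 active = activation above a set limit carried over from the earlier primary STAT1 screen, cut at about 140% in these data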
NFkB act: activates NF-kappaB, counter-screen to STAT1 activators; shares compounds with STAT1 act; HEK293T NF-kB luciferase reporter, TNF-alpha stimulated, luminescence; 100% = TNF-alpha with vehicle only; activation (% of control), % at 5.7 µM; 1,200 compounds, 43% hits; AID 1306;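 active = activation above the mean of solvent-only control wells plus 3 SD, set per campaign, cut at about 130% in these data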;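 also: TNF-alpha given at a submaximal dose yielding about 80% of full reporter signal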
STAT3 act STAT1c: counter-screen for STAT1 activators: human STAT3 activation. shares compounds with STAT1 act. U3A cells STAT3-luciferase reporter, IL-6, luminescence; cells lack STAT1; 100 = IL-6 alone, no compound effect. activation (% of control), % at 5.7 µM. 1,200 compounds, 46% hits. AID 1316;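 active = activation above the solvent-only control well mean plus 3 SD, set per plate batch, cut at about 110% in these data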;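 also: higher means more STAT3 reporter activation so hits are non-selective activators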
Large screens that a line does not name were inactive (follow-up assays come after a bar, where shown).

C/C(=N\NC(=O)c1ccc(NS(=O)(=O)c2cccs2)cc1)c1cccs1	none
O=C1OC(c2ccccc2)=C/C1=C/N1CCCCC1	STAT1 act 170 | STAT1 activ conf 160 | NFkB act inactive | STAT3 act STAT1c 117
N/C(=N\OC(=O)CCCOc1ccc(Cl)cc1Cl)c1ccccn1	none
CN(C)/C=C1\C(=O)N(c2ccc([N+](=O)[O-])cc2)N=C1c1ccccc1	STAT1 act 184 | STAT1 activ conf 173 | NFkB act inactive | STAT3 act STAT1c 120
O=C(NCCCNc1ccnc2cc(Cl)ccc12)c1ccccc1F	none (no result: STAT1 act, PERK inh, MDM2 E3 inh, APP 5'UTR act, NF-kB neuron act)
Cc1ccc2nc(-c3ccc(NC(=O)COC(=O)c4ccc([N+](=O)[O-])o4)cc3)sc2c1	STAT1 act 154.7, NF-kB neuron act 5.97 | STAT1 activ conf 170.1 | NFkB act inactive | STAT3 act STAT1c inactive
CC(C)C[C@H](NC(=O)N1c2ccccc2NC(=O)[C@@H]1C(C)C)C(=O)N[C@@H](Cc1ccccc1)C(=O)O	none (no result: STAT1 act, PERK inh, MDM2 E3 inh, APP 5'UTR act, NF-kB neuron act)
O/N=C(/CCc1ccccc1)c1ccc2c(c1)OCCO2	STAT1 act 154.8 | STAT1 activ conf 154.5 | NFkB act inactive | STAT3 act STAT1c inactive
Nc1nc(SCC(=O)Nc2ccc(OC(F)(F)F)cc2)[nH]c(=O)c1NC(=O)c1ccc(Br)o1	none (no result: STAT1 act, PERK inh, MDM2 E3 inh, APP 5'UTR act, NF-kB neuron act)
CC(C)(C)c1ccc(OCc2nc(-c3ccccn3)no2)c(Br)c1	STAT1 act 158, APP 5'UTR act 164, NF-kB neuron act 3.7 | STAT1 activ conf 219 | NFkB act 143 | STAT3 act STAT1c 131
O=C(O)CC/C(=N/NC(=O)c1cccs1)c1ccccc1	STAT1 act 156.6 | STAT1 activ conf 134.5 | NFkB act inactive | STAT3 act STAT1c inactive
COc1ccc2nc3sc(C(=O)NCc4cccs4)c(N)c3cc2c1	STAT1 act 182.6, APP 5'UTR act 140.1 | STAT1 activ conf 222.3 | NFkB act 136.2 | STAT3 act STAT1c inactive
Cc1ccc(NC(=O)CSc2ccc(-c3cccnc3)nn2)cc1	none (no result: STAT1 act, PERK inh, MDM2 E3 inh, APP 5'UTR act, NF-kB neuron act)
C/C(=N\NC(=O)c1cc(C)[nH]n1)c1cccs1	none
O=C(CSc1ncnc2c1nnn2-c1ccc(F)cc1)N1CCN(c2ccccc2)CC1	none (no result: AHR act, MDM2 E3 inh, NF-kB neuron act)
Cc1c(C(=O)Nc2c(C)n(C)n(-c3ccccc3)c2=O)oc2c(Cl)cccc12	none (no result: STAT1 act, PERK inh, MDM2 E3 inh, APP 5'UTR act, NF-kB neuron act)
CN(C)c1ccc(C(=O)OCC(=O)c2cccs2)cc1	STAT1 act 172, NF-kB neuron act 5.2 | STAT1 activ conf 215 | NFkB act inactive | STAT3 act STAT1c inactive
Cc1ccc2oc(-c3ccc(NC(=O)CC(C)C)cc3)nc2c1	STAT1 act 154 | STAT1 activ conf 212 | NFkB act inactive | STAT3 act STAT1c inactive
CCN(CC)c1ccc(C(=O)Nc2ccccc2)cc1[N+](=O)[O-]	STAT1 act 159.9, AHR act 53.1 | STAT1 activ conf 163.1 | NFkB act inactive | STAT3 act STAT1c inactive
N#Cc1c(/N=C/N2CCOCC2)sc2c1CCCCC2	STAT1 act 155, NF-kB neuron act 4.9 | STAT1 activ conf 194 | NFkB act inactive | STAT3 act STAT1c 126
C=CCn1c(C)cc(C(=O)COC(=O)c2ccc(N)c([N+](=O)[O-])c2)c1C	STAT1 act 164, APP 5'UTR act 211, NF-kB neuron act 4.4 | STAT1 activ conf 243 | NFkB act inactive | STAT3 act STAT1c 112
Cc1ccc(/C=N/c2sc3c(c2C#N)CCC3)o1	STAT1 act 167 | STAT1 activ conf 188 | NFkB act 135 | STAT3 act STAT1c inactive
CCOC(=O)c1sc(-c2ccc(OC)cc2)cc1N	STAT1 act 157, APP 5'UTR act 159, NF-kB neuron act 7.1 | STAT1 activ conf 206 | NFkB act 137 | STAT3 act STAT1c inactive
CC(=O)c1csc(Nc2ccccc2Cl)n1	none (no result: STAT1 act, APP 5'UTR act, NF-kB neuron act)
CCOC(=O)c1sc2nc(NC(=O)C(C)(C)C)sc2c1C	STAT1 act 157 | STAT1 activ conf 202 | NFkB act 134 | STAT3 act STAT1c inactive
COc1ccc(CC(=O)Nc2nnc(C(C)C)s2)cc1	none (no result: AHR act)
O=C(Cc1cccs1)Nc1ccc(F)c(F)c1	none (no result: STAT1 act, PERK inh, MDM2 E3 inh, APP 5'UTR act, NF-kB neuron act)
CSc1ccccc1NC(=O)CSCc1nc2sc(C)c(C)c2c(=O)[nH]1	none (no result: STAT1 act, PERK inh, MDM2 E3 inh, APP 5'UTR act, NF-kB neuron act)
N/C(=N\OC(=O)COc1ccc(Cl)cc1Br)c1ccncc1	STAT1 act 157, NF-kB neuron act 5.8 (no result: AHR act) | STAT1 activ conf 198 | NFkB act 142 | STAT3 act STAT1c 122
C(=N\Nc1nncc2ccccc12)/c1ccccc1	none (no result: STAT1 act, APP 5'UTR act, NF-kB neuron act)
O=C(CN1C(=O)NC2(CCCCCC2)C1=O)c1ccc2c(c1)OCCO2	STAT1 act 160 | STAT1 activ conf 178 | NFkB act 136 | STAT3 act STAT1c 126
Cn1c(-c2cc3ccccc3oc2=O)nc2ccccc21	none (no result: STAT1 act, APP 5'UTR act, NF-kB neuron act)
COc1ccc(-c2c(C)nn(-c3ccccc3)c2N)cc1	none
O=C(Nc1ccc(SC(F)F)cc1)c1ccccc1F	STAT1 act 161 | STAT1 activ conf 182 | NFkB act 142 | STAT3 act STAT1c inactive
CCCCS(=O)(=O)/C=C\C=C/S(=O)(=O)CCCC	STAT1 act 307.0, MDM2 E3 inh 30.8 | STAT1 activ conf 210.0 | NFkB act inactive | STAT3 act STAT1c inactive
N#C/C(=N/Nc1ccc([N+](=O)[O-])cc1)C(=N)N1CCCCC1	STAT1 act 174, APP 5'UTR act 174, NF-kB neuron act 8.1 (no result: AHR act) | STAT1 activ conf 249 | NFkB act 143 | STAT3 act STAT1c 122
O=C(CN1CCSCC1)N/N=C/c1ccc(F)c(F)c1	none
Cc1ccc(NC(=O)CN(c2ccccc2F)S(C)(=O)=O)cc1	none
Cc1nc2nc(-c3ccccc3)nn2c(C)c1C	none (no result: STAT1 act, PERK inh, MDM2 E3 inh, APP 5'UTR act, NF-kB neuron act)
COc1ccc(-c2cc(C(=O)Nc3ccccc3)on2)cc1	STAT1 act 179 | STAT1 activ conf 156 | NFkB act inactive | STAT3 act STAT1c inactive
CC(C)(C)C(=O)c1cnc(Nc2ccccc2Cl)s1	STAT1 act 158.1, NF-kB neuron act 5.1 | STAT1 activ conf 204.3 | NFkB act inactive | STAT3 act STAT1c 111.0
N/C(=N\OC(=O)c1cccc(Br)c1)c1ccc([N+](=O)[O-])cc1	none (no result: STAT1 act, PERK inh, MDM2 E3 inh, APP 5'UTR act, NF-kB neuron act)

High-throughput results deposited in PubChem by several laboratories.
